According to PMC5474392 (Bioorganic & medicinal chemistry letters, 2016):

Legend:
[1] = tested on: MCF-7; test: antiproliferative assay, MCF-7; assay type: cell-based; conditions: Homo sapiens, MCF7, read-out: IC50 MCF-7
Procedure, shortened: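 Run as an antiproliferative screen on human cancer lines alongside the normal mammary epithelial line MCF-10, with a positive control included. The highest test concentration was 33.3 μM.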

[2] = tested on: MCF-10; test: antiproliferative assay, normal mammary epithelial cell line MCF-10; assay type: cell-based; conditions: Homo sapiens, MCF10, read-out: IC50 MCF-10
Procedure, shortened: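 Human cancer and normal mammary epithelial lines were tested in an antiproliferative assay. Shikonin served as the positive control. The highest test concentration was 33.3 μM.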

| SMILES | IC50 [1] | IC50 [2] |
| --- | --- | --- |
| O=C1C2=C(C(=O)c3ccccc31)C(O)C1=C(O)CC(c3ccccc3)C1=C2O (stereo not drawn) [Compound 4a] | > 33.3 µM | > 33.3 µM |
| COc1cccc2c1C(=O)c1c(O)c3c(c(O)c1C2=O)C[C@@](O)(C(=O)CO)C[C@@H]3O[C@H]1C[C@H](N)[C@H](O)[C@H](C)O1 [Doxorubicin, reference compound] | 1.17 µM | – |
